{"source": "ChEMBL document CHEMBL1151472", "about": "“In vitro interactions between tacrolimus and azoles against Candida albicans determined by different methods” (2008)", "format_in_all_cases": "functional", "key": {"[1]": {"tested_on": "Candida albicans", "test": "Antimicrobial activity against azole-resistant Candida albicans isolate CA10 assessed as growth at 4 ug/ml cotreated with 0.004 ug/ml calcineurin signaling inhibitor tacrolimus after 48 hrs by microdilution checkerboard technique relative to control", "design": "scale not given: the % may be the effect or the level left", "procedure,_shortened": "(§1)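 CA10 in RPMI 1640 with 2% dextrose and 0.165 M MOPS, pH 7.0. Checkerboard used twofold dilutions, with azole alone in row H and the drug-free growth control in well H1. Final inoculum was 2.5 × 10^3 CFU/ml, incubated 35°C for 48 h, with OD read at 492 nm. Growth % = background-subtracted well OD / drug-free well OD. Run in triplicate on different days.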"}, "[2]": {"tested_on": "Candida albicans", "test": "Antimicrobial activity against azole-resistant Candida albicans isolate CA10 assessed as growth at 0.5 ug/ml co-treated with 0.016 ug/ml calcineurin signaling inhibitor tacrolimus after 48 hrs by microdilution checkboard technique relative to control", "design": "scale not given: the % may be the effect or the level left", "procedure,_shortened": "(§2)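 Checkerboard microdilution in MOPS-buffered RPMI 1640 (pH 7.0, 2% dextrose). Final ranges: azole 0.125–128 μg/ml (FLC) or 0.008–8 μg/ml (ITR, VRC), tacrolimus 0.002–0.125 μg/ml; solvent 1% in single-drug wells. Inoculum 2.5 × 10^3 CFU/ml, 35°C, 48 h. Growth % = background-subtracted OD492 of each well / drug-free well. Triplicate on different days.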"}, "[3]": {"tested_on": "Candida albicans", "test": "Antimicrobial activity against azole-resistant Candida albicans isolate CA10 assessed as growth at 8 ug/ml cotreated with 0.031 ug/ml calcineurin signaling inhibitor tacrolimus after 48 hrs by microdilution checkerboard technique relative to control", "design": "scale not given: the % may be the effect or the level left", "procedure,_shortened": "(§3)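 Checkerboard microdilution in RPMI 1640 (pH 7.0, 2% dextrose, 0.165 M MOPS). Azole dilutions run along columns and FK506 along rows, at 4× final concentration. Final inoculum 2.5 × 10^3 CFU/ml from Sabouraud-subcultured cells. Incubated 35°C for 48 h; OD read at 492 nm. Background from microorganism-free plates subtracted. Growth % = well OD / drug-free well OD. Triplicate on different days, values averaged.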"}, "[4]": {"tested_on": "Candida albicans", "test": "Antimicrobial activity against azole-resistant Candida albicans isolate CA10 assessed as growth at 0.125 ug/ml cotreated with 0.002 ug/ml calcineurin signaling inhibitor Tacrolimus after 48 hrs by microdilution checkboard technique relative to control", "design": "scale not given: the % may be the effect or the level left", "procedure,_shortened": "as §2"}, "[5]": {"tested_on": "Candida albicans", "test": "Antimicrobial activity against azole-resistant Candida albicans isolate CA16 cotreated with calcineurin signaling inhibitor Tacrolimus after 48 hrs by microdilution checkerboard technique", "settings": "isolate CA16, 48 h", "procedure,_shortened": "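Checkerboard microdilution in MOPS-buffered RPMI 1640 (pH 7.0, 2% dextrose) with 2.5 × 10^3 CFU/ml for 48 h at 35°C. Final FK506 was 0.002–0.125 μg/ml. Azole finals were FLC 0.125–128 μg/ml, and ITR and VRC 0.008–8 μg/ml. MIC80 is an 80% OD492 decrease vs drug-free control. Interaction was scored by FICI (synergy ≤0.5, antagonism >4) and by ΔE from triplicates.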"}, "[6]": {"tested_on": "Candida albicans", "test": "Antimicrobial activity against azole-resistant Candida albicans isolate CA10 assessed as log reduction in colony count at 10 ug/ml co-treated with calcineurin signaling inhibitor tacrolimus after 48 hrs by XTT assay", "procedure,_shortened": "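Same time-kill setup (10^5 CFU/ml start, azole ± 0.016 μg/ml FK506, 35°C). At each time point, aliquots were mixed 1:1 with XTT (0.5 g/liter in Ringer's lactate) plus 10 μM menadione final. Incubation was in the dark for up to 2 h at 35°C, then formazan was read at 492 nm. OD was converted to CFU via a standard curve (Y = 4.2610x + 4.2087). Triplicate.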"}, "[7]": {"tested_on": "Candida albicans", "test": "Antimicrobial activity against azole-resistant Candida albicans isolate CA10 assessed as growth at 2 ug/ml cotreated with 0.008 ug/ml calcineurin signaling inhibitor Tacrolimus after 48 hrs by microdilution checkboard technique relative to control", "design": "scale not given: the % may be the effect or the level left", "procedure,_shortened": "as §2"}, "[8]": {"tested_on": "Candida albicans", "test": "Antimicrobial activity against azole-resistant Candida albicans isolate CA10 assessed as growth at 64 ug/ml cotreated with 0.063 ug/ml calcineurin signaling inhibitor Tacrolimus after 48 hrs by microdilution checkboard technique relative to control", "design": "scale not given: the % may be the effect or the level left", "procedure,_shortened": "as §1"}, "[9]": {"tested_on": "Candida albicans", "test": "Antimicrobial activity against azole-resistant Candida albicans isolate CA10 assessed as growth at 1 ug/ml cotreated with 0.004 ug/ml calcineurin signaling inhibitor Tacrolimus after 48 hrs by microdilution checkboard technique relative to control", "design": "scale not given: the % may be the effect or the level left", "procedure,_shortened": "as §2"}, "[10]": {"tested_on": "Candida albicans", "test": "Antimicrobial activity against azole-resistant Candida albicans isolate CA10 assessed as growth at 2 ug/ml cotreated with 0.004 ug/ml calcineurin signaling inhibitor tacrolimus after 48 hrs by microdilution checkerboard technique relative to control", "design": "scale not given: the % may be the effect or the level left", "procedure,_shortened": "as §2"}, "[11]": {"tested_on": "Candida albicans", "test": "Antimicrobial activity against azole-resistant Candida albicans isolate CA10 assessed as growth at 64 ug/ml co-treated with 0.016 ug/ml calcineurin signaling inhibitor tacrolimus after 48 hrs by microdilution checkboard technique relative to control", "design": "scale not given: the % may be the effect or the level left", "procedure,_shortened": "as §1"}, "[12]": {"tested_on": "Candida albicans", "test": "Antimicrobial activity against azole-resistant Candida albicans isolate CA10 assessed as growth at 4 ug/ml cotreated with 0.008 ug/ml calcineurin signaling inhibitor tacrolimus after 48 hrs by microdilution checkerboard technique relative to control", "design": "scale not given: the % may be the effect or the level left", "procedure,_shortened": "as §1"}, "[13]": {"tested_on": "Candida albicans", "test": "Antimicrobial activity against azole-resistant Candida albicans isolate CA10 assessed as growth at 1 ug/ml after 48 hrs by microdilution checkerboard technique relative to control", "procedure,_shortened": "as §2"}, "[14]": {"tested_on": "Candida albicans", "test": "Antimicrobial activity against azole-resistant Candida albicans isolate CA10 assessed as growth at 0.5 ug/ml co-treated with 0.125 ug/ml calcineurin signaling inhibitor tacrolimus after 48 hrs by microdilution checkboard technique relative to control", "design": "scale not given: the % may be the effect or the level left", "procedure,_shortened": "as §2"}, "[15]": {"tested_on": "Candida albicans", "test": "Antimicrobial activity against azole-resistant Candida albicans isolate CA10 assessed as growth at 8 ug/ml cotreated with 0.016 ug/ml calcineurin signaling inhibitor Tacrolimus after 48 hrs by microdilution checkboard technique relative to control", "design": "scale not given: the % may be the effect or the level left", "procedure,_shortened": "as §1"}, "[16]": {"tested_on": "Candida albicans", "test": "Antimicrobial activity against azole-resistant Candida albicans isolate CA10 assessed as growth at 4 ug/ml cotreated with 0.125 ug/ml calcineurin signaling inhibitor Tacrolimus after 48 hrs by microdilution checkboard technique relative to control", "design": "scale not given: the % may be the effect or the level left", "procedure,_shortened": "as §1"}, "[17]": {"tested_on": "Candida albicans", "test": "Antimicrobial activity against azole-resistant Candida albicans isolate CA10 assessed as growth at 16 ug/ml cotreated with 0.125 ug/ml calcineurin signaling inhibitor tacrolimus after 48 hrs by microdilution checkerboard technique relative to control", "design": "scale not given: the % may be the effect or the level left", "procedure,_shortened": "as §2"}, "[18]": {"tested_on": "Candida albicans", "test": "Antimicrobial activity against azole-susceptible Candida albicans isolate CA14 after 48 hrs by broth microdilution method", "settings": "isolate CA14, 48 h", "procedure,_shortened": "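CLSI M27-A2 broth microdilution was run in RPMI 1640 (pH 7.0, 2% dextrose, 0.165 M MOPS). Inoculum was 2.5 × 10^3 CFU/ml, incubated 35°C for 48 h without shaking. Plates were read visually (0–5 scale) and at OD 492 nm. MIC80 = lowest concentration giving an 80% absorbance decrease vs drug-free control. Triplicate.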"}, "[19]": {"tested_on": "Candida albicans", "test": "Antimicrobial activity against azole-resistant Candida albicans isolate CA10 assessed as growth at 0.25 ug/ml cotreated with 0.063 ug/ml calcineurin signaling inhibitor Tacrolimus after 48 hrs by microdilution checkboard technique relative to control", "design": "scale not given: the % may be the effect or the level left", "procedure,_shortened": "as §3"}, "[20]": {"tested_on": "Candida albicans", "test": "Antimicrobial activity against azole-resistant Candida albicans isolate CA10 assessed as growth at 32 ug/ml cotreated with 0.016 ug/ml calcineurin signaling inhibitor Tacrolimus after 48 hrs by microdilution checkboard technique relative to control", "design": "scale not given: the % may be the effect or the level left", "procedure,_shortened": "as §1"}}}
{"compound": "OC(Cn1cncn1)(Cn1cncn1)c1ccc(F)cc1F", "note": "[FLUCONAZOLE]", "values": [{"measurement": "Activity", "setting": "[1]", "value": 46, "unit": "%"}, {"measurement": "Activity", "setting": "[2]", "value": 21, "unit": "%"}, {"measurement": "Activity", "setting": "[3]", "value": 18, "unit": "%"}, {"measurement": "Activity", "setting": "[4]", "value": 76, "unit": "%"}, {"measurement": "MIC", "setting": "[5]", "value": 0.5, "unit": "µg/mL"}, {"measurement": "Activity", "setting": "[6]", "value": 2.37}, {"measurement": "Activity", "setting": "[7]", "value": 22, "unit": "%"}, {"measurement": "Activity", "setting": "[8]", "value": 0, "unit": "%"}, {"measurement": "Activity", "setting": "[9]", "value": 29, "unit": "%"}, {"measurement": "Activity", "setting": "[10]", "value": 32, "unit": "%"}, {"measurement": "Activity", "setting": "[11]", "value": 16, "unit": "%"}, {"measurement": "Activity", "setting": "[12]", "value": 30, "unit": "%"}, {"measurement": "Activity", "setting": "[13]", "value": 56, "unit": "%"}, {"measurement": "Activity", "setting": "[14]", "value": 6, "unit": "%"}, {"measurement": "Activity", "setting": "[15]", "value": 19, "unit": "%"}, {"measurement": "Activity", "setting": "[16]", "value": 5, "unit": "%"}, {"measurement": "Activity", "setting": "[17]", "value": 3, "unit": "%"}, {"measurement": "MIC", "setting": "[18]", "value": 0.5, "unit": "µg/mL"}, {"measurement": "Activity", "setting": "[19]", "value": 11, "unit": "%"}, {"measurement": "Activity", "setting": "[20]", "value": 18, "unit": "%"}]}
